Data from paper PMC4245169 (ACS Chemical Biology, 2014).

Tests used:
E. coli 23S rRNA [1] = settings: cited from earlier work
[2] = test system: rabbit reticulocyte whole cell lysate (eukaryotic ribosomal preparation); assay: Cell free translation inhibition, rabbit reticulocyte lysate; type: biochemical
Outline: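 Nuclease-treated rabbit reticulocyte lysate was preincubated with test compound at varying concentrations and all amino acids for 20 min at room temperature. Luciferase control template was then added, and translation ran at 30 °C for 90 min before stopping on ice for 5 min. Luminescence was read after luciferin addition. Samples were run in triplicate and normalized to vehicle control. IC50 was fit by logit regression and averaged over three independent experiments.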

[3] = test system: E. coli whole cell extract (prokaryotic ribosomal preparation); assay: Cell free translation inhibition, E. coli S30 extract, luciferase reporter; type: biochemical; settings: read-out: E. coli IC50, average of three independent experiments
Outline: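 Test compound at varying concentrations preincubated 20 min at room temperature with E. coli S30 extract plus all amino acids. Luciferase control template then added and translation run 60 min at 37 °C, stopped on ice 5 min. Luminescence read right after luciferin addition. Triplicates normalised to vehicle control; macrolide positive controls. IC50 by logit regression, averaged over three independent experiments.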

E. coli 23S rRNA [4] = assay: CMCT chemical footprinting of 23S rRNA in intact 70S ribosomes; type: binding; settings: primer 2180; peptolides and 7b 150 μM, clarithromycin 50 μM

| Structure (SMILES) | protection of A752 (E. coli 23S rRNA [1]) | inhibition of eukaryotic translation (in words) ([2]; RRL, controls at 250 μM) | IC50 ([2]; read-out: rabbit retic. IC50, cell free translation, luciferase reporter, average of three independent experiments) [nM] | IC50 [3] [nM] | protection of U1963 from CMCT modification (E. coli 23S rRNA [4]) |
| --- | --- | --- | --- | --- | --- |
| CC[C@H]1OC(=O)[C@H](C)C(=O)[C@H](C)[C@@H](O[C@@H]2O[C@H](C)C[C@H](N(C)C)[C@H]2O)[C@](C)(OC)C[C@@H](C)C(=O)[C@H](C)[C@H]2N(CCCCn3cnc(-c4cccnc4)c3)C(=O)O[C@]12C [TEL, telithromycin] | protected | – | – | – | – |
| CC[C@H]1OC(=O)[C@H](C)[C@@H](O[C@H]2C[C@@](C)(OC)[C@@H](O)[C@H](C)O2)[C@H](C)[C@@H](O[C@@H]2O[C@H](C)C[C@H](N(C)C)[C@H]2O)[C@](C)(OC)C[C@@H](C)C(=O)[C@H](C)[C@@H](O)[C@]1(C)O [clarithromycin 1, clarithromycin] | – | inactive | > 250000 | 320 ± 120 | available to CMCT modification |
